Data on 8 compounds can be found in ChEMBL document CHEMBL3351863, “Optimization of 2-phenyl-pyrimidine-4-carboxamides towards potent, orally bioavailable and selective P2Y(12) antagonists for inhibition of platelet aggregation” (Bioorg Med Chem Lett, 2014).

Usually AUC stands for concentration integrated over time. Higher therefore signals high exposure. What is called IC50 is the concentration at which inhibition is half-maximal. In general, Cmax refers to the peak of the concentration-time curve. As usually defined, the half-life is the time needed for the level to fall by half in the phase considered. The low end stands for fast loss, the high end for slow loss. A word on the bioavailability: it is dose-corrected exposure relative to a reference, in per cent. The clearance is the volume of plasma or blood freed of the substance per unit of time. A lower clearance goes with a low capacity for elimination.

The nature of data set [1]: Solubility in basic pH. Format: physicochemical.
Data set [2] addresses T1, Cytochrome P450 3A4 (Homo sapiens, UniProt P08684). The data set is described as follows: Inhibition of CYP3A4 in human liver microsomes assessed as reduction in midazolam 1'-hydroxylation. Format: ADME. On the technique in general: Microsomes from liver hold many membrane-bound enzymes, among them those of drug oxidation.
Data set [3] is described as follows: AUC in Wistar rat at 10 mg/kg, po. Format: ADME, organism-based, Plasma. The arrangement: dose 10 mg/kg, route oral. Conditions: Wistar, plasma. The method, boiled down:
(§1)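 Rats dosed by iv infusion at 1 mg/kg (n = 2) or orally at 10 mg/kg (n = 3); plasma levels measured, limit of quantification ca. 1 ng/mL.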

Data set [4] addresses P2Y purinoceptor 12 (Homo sapiens, UniProt Q9H244). The experiment in a line: Displacement of [3H]-2-methyl-thio-adenosine 5'-diphosphate from human recombinant P2Y12 expressed in CHO cell membranes by scintillation counting method. The method, boiled down: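 CHO cells expressing recombinant P2Y₁₂ receptors, incubated with tritium-labeled 2-methyl-thio-adenosine 5'-diphosphate plus test compound; IC₅₀ from displacement curves, each point in triplicate; reference compound run with every compound set, and set re-analyzed if its IC₅₀ fell outside pre-set 95% confidence interval.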

Data set [5] relates to Platelet. The data set is described as follows: Inhibition of ADP-induced platelet aggregation in human platelet rich plasma by in-vitro light transmission aggregometry assay. It counts as functional. Conditions: Homo sapiens, Platelet, Plasma. In a few lines: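 Human platelet-rich plasma incubated with compound, aggregation induced by 3 µM ADP and read by light transmission aggregometry; IC₅₀ derived from concentration–response curve.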

Data set [6] deals with Platelet. The experiment in a line: Inhibition of ADP-induced platelet aggregation in human platelet rich plasma assessed as remaining activity at 500 nM by in-vitro light transmission aggregometry assay. It counts as functional. In a few lines: (§2)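 Light transmission aggregometry in human platelet-rich plasma; compound incubated, aggregation triggered with 3 µM ADP; remaining activity (RA) recorded at a single compound level (1000, 500 or 100 nM).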

The nature of data set [7]: Cmax in Wistar rat at 10 mg/kg, po. The note with it: Wistar, in vivo. It counts as ADME, organism-based. The arrangement: dose 10 mg/kg, route oral. The method, boiled down:
as §1

For data set [8], the system named is Liver microsome. The data set is described as follows: Metabolic stability assay in rat liver microsomes assessed as parent drug disappearance at 1 uM after 20 mins by HPLC and mass spectrometry method. It counts as ADME.
The target in data set [9] is Cytochrome P450 2C9 (Homo sapiens, UniProt P11712). The data set is described as follows: Inhibition of CYP2C9 in human liver microsomes assessed as reduction in diclofenac 4'-hydroxylation. Format: ADME.
The target in data set [10] is T1, Cytochrome P450 3A4. The experiment in a line: Inhibition of CYP3A4 in human liver microsomes assessed as reduction in testosterone 6beta-hydroxylation. Format: ADME.
The nature of data set [11]: Potency shift, ratio of IC50 for inhibition of ADP-induced platelet aggregation in human platelet rich plasma to IC50 for displacement of [3H]-2-methyl-thio-adenosine 5'-diphosphate from human recombinant P2Y12 expressed in CHO cell membranes. A general note: Loss of bound radioactivity is the signal in a displacement assay; it reports binding, not function.
For data set [12], the target named is Cytochrome P450 2D6 (Homo sapiens, UniProt P10635). The experiment in a line: Inhibition of CYP2D6 in human liver microsomes assessed as reduction in dextromethorphan-O demethylation. Format: ADME.
The nature of data set [13]: Solubility in neutral pH. Format: physicochemical.
For data set [14], the target named is Voltage-gated inwardly rectifying potassium channel KCNH2 (Homo sapiens, UniProt Q12809). The experiment in a line: Inhibition of human ERG expressed in HEK cells by patch-clamp assay. It counts as cell-based. Conditions: hek293. On the technique in general: Patch clamp records ionic current or voltage across a cell membrane.
Data set [15] concerns Liver microsome. The data set is described as follows: Metabolic stability assay in human liver microsomes assessed as parent drug disappearance at 1 uM after 20 mins by HPLC and mass spectrometry method. Format: ADME.
Data set [16] concerns Platelet. The data set is described as follows: Inhibition of ADP-induced platelet aggregation in human platelet rich plasma assessed as remaining activity at 100 nM by in-vitro light transmission aggregometry assay. It counts as functional. The method, boiled down: as §2
Data set [17] can be described thus: Protein binding in human plasma. Format: ADME, cell-free. Conditions: read-out: PPB (converted).
Data set [18] relates to Platelet. The data set is described as follows: Inhibition of ADP-induced platelet aggregation in human platelet rich plasma assessed as remaining activity at 1000 nM by in-vitro light transmission aggregometry assay. It counts as functional. In a few lines:
as §2

Data set [19] is described as follows: Volume of distribution at steady state in Wistar rat at 1 mg/kg, iv or 10 mg/kg, po. Format: ADME, organism-based. The note with it: in vivo, read-out: Vdss. The method, boiled down:
as §1

Data set [20] in a line: Half life in Wistar rat at 1 mg/kg, iv or 10 mg/kg, po. It counts as ADME, organism-based. The note with it: in vivo. The method, boiled down:
as §1

Data set [21] can be described thus: Oral bioavailability in Wistar rat at 10 mg/kg. It counts as ADME, organism-based. The note with it: Wistar, in vivo. In a few lines:
as §1

A short description of data set [22]: Clearance in Wistar rat at 1 mg/kg, iv. It counts as ADME, organism-based. The arrangement: dose 1 mg/kg, route intravenous. Conditions: in vivo. The method, boiled down: as §1

Where only a bound is given, the exact number is not on record here.

T1 sequence (P08684 whole entry): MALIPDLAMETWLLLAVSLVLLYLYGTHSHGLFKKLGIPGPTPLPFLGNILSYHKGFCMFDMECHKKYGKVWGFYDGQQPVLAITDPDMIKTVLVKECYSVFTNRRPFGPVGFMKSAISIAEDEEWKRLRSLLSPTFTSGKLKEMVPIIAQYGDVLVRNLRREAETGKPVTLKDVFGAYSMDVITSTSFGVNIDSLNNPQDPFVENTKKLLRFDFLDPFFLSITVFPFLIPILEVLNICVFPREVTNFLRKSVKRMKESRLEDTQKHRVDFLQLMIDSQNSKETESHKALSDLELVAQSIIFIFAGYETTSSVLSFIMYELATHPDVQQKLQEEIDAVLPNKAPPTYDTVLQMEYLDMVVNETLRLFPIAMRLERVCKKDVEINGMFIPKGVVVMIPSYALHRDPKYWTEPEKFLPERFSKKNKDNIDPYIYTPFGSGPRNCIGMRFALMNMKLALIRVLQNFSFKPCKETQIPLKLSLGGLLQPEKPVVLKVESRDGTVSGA
Chain of Cytochrome P450 2D6 (P10635 whole entry): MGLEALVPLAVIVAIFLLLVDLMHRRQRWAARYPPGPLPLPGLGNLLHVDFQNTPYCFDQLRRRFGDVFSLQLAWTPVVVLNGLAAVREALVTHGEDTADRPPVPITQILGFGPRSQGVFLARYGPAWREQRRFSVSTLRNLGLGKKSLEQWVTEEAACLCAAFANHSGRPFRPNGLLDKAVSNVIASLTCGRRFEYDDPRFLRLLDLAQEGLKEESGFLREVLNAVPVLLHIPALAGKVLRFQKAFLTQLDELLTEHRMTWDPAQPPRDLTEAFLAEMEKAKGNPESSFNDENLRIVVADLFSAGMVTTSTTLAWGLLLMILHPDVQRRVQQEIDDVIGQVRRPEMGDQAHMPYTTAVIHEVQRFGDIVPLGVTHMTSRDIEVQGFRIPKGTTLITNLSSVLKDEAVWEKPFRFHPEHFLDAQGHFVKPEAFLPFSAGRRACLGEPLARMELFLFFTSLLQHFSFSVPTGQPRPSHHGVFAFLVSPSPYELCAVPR
Chain of Cytochrome P450 2C9 (P11712 whole entry): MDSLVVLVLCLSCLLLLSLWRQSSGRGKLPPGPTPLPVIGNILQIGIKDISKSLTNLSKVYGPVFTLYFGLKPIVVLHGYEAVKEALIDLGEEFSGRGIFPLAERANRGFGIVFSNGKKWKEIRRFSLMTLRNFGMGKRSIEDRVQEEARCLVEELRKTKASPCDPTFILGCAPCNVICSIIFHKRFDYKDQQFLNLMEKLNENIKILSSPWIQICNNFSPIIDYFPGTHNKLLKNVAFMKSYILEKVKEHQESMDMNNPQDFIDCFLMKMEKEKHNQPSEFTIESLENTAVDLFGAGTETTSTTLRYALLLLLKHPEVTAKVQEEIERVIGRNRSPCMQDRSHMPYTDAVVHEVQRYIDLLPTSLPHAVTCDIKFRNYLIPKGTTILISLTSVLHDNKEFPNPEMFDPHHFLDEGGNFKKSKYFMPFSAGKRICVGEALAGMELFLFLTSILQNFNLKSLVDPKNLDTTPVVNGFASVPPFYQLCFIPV
Chain of P2Y purinoceptor 12 (Q9H244 whole entry): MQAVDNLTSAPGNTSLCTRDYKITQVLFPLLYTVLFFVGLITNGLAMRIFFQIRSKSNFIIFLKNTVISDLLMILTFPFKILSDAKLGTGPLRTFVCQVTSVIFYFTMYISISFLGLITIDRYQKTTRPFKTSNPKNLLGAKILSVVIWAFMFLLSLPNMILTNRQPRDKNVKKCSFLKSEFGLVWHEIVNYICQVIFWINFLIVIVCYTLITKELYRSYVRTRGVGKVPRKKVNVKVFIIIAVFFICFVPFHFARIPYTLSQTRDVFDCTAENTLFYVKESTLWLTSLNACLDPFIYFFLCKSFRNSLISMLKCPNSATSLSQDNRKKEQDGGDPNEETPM
Chain of Voltage-gated inwardly rectifying potassium channel KCNH2 (Q12809 whole entry): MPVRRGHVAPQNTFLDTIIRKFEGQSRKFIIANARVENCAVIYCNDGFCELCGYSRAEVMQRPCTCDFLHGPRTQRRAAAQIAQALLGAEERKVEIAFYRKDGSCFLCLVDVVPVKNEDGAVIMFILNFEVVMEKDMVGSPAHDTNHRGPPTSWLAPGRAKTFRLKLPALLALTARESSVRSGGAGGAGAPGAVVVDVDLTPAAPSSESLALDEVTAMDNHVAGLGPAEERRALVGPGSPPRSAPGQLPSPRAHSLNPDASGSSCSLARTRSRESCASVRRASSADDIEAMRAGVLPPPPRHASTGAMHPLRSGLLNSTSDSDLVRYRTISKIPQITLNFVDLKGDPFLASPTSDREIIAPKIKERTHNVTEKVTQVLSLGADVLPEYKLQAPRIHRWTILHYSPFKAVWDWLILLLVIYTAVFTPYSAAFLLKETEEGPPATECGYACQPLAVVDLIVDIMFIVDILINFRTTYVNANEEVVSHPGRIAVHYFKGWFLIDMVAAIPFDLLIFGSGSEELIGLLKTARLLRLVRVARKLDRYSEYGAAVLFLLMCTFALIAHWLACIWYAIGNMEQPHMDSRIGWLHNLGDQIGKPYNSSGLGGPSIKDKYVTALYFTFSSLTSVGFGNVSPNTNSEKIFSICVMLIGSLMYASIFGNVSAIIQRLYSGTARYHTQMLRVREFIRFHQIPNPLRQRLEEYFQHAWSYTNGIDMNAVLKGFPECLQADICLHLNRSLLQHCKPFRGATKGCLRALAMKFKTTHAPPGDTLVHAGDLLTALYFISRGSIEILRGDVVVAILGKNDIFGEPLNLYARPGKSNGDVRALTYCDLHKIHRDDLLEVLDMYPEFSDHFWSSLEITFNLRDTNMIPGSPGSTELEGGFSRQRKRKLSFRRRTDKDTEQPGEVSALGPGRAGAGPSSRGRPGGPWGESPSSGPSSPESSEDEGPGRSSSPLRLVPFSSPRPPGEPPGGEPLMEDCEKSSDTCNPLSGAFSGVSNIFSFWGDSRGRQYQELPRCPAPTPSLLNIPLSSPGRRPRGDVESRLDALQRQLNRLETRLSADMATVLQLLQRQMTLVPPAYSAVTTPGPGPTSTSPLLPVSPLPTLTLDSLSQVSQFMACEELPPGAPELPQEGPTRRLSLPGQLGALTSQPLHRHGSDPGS

As for `CCOC(=O)N1CCN(C(=O)[C@H](CCC(=O)O)NC(=O)c2cc(C3CCC(O)CC3)nc(-c3ccccc3)n2)CC1` (stereo not given in full), the solubility entry in [1] and in [13] was “soluble” throughout. The “inhibition (INH)” value in [2], in data set [9], in [10], in data set [12] and in data set [14] was “Not Active” throughout. Moreover, the AUC in [3] amounted to 0.0782 µM·h. The IC50 in data set [4] came out at 40 nM; in data set [5], 171 nM. Also, the Activity in data set [6] is <30%; in data set [16] it was <70%. Moreover, the Cmax in data set [7] turned out to be 46.3 nM. Besides, the Stability result in data set [8] and in data set [15] was “Stable” each time. Besides, the “Ratio IC50” value in data set [11] was 4.3.
As for `CCOC(=O)N1CCN(C(=O)[C@H](CCC(=O)O)NC(=O)c2cc(N[C@@H]3CCOC3)nc(-c3ccccc3)n2)CC1`, the solubility entry in data set [1] and in [13] was “soluble” throughout. Besides, the “inhibition (INH)” value in data set [2], in data set [9], in data set [10], in data set [12] and in data set [14] was “Not Active” each time. The fraction unbound in data set [17] is 0.085. For the same compound, the figures for the IC50 in data set [4] and in data set [5] were 25 nM and 58 nM, respectively. Moreover, the Activity is reported as <30% in [6] and <70% in [16]. Also, the Stability entry in data set [8] and in data set [15] was “Stable” throughout. In data set [11], the “Ratio IC50” value was 2.3.
With `CCOC(=O)N1CCN(C(=O)[C@H](CCC(=O)O)NC(=O)c2cc(CCCO)nc(-c3ccccc3)n2)CC1`, the solubility result in [1] and in data set [13] was “soluble” each time. In addition, the “inhibition (INH)” value in [2], in data set [9], in data set [10], in [12] and in data set [14] was “Not Active” throughout. Besides, in [17], the fraction unbound was 0.128. In addition, the IC50 in data set [4] worked out at 218 nM; in [5], 264 nM. For the same compound, the figures for the Activity in [6] and in data set [16] were <30% and <70%, respectively. The Stability result in data set [8] and in [15] was “Stable” each time. Moreover, in data set [11], the “Ratio IC50” value turned out to be 1.2.
As to `CCOC(=O)N1CCN(C(=O)[C@H](CCC(=O)O)NC(=O)c2cc(C(C)(C)O)nc(-c3ccccc3)n2)CC1`, the solubility entry in data set [1] and in [13] was “soluble” in each case. In addition, the “inhibition (INH)” value in [2], in data set [9], in [10], in data set [12] and in data set [14] was “Not Active” each time. For the same compound, in data set [3], the AUC came out at 0.109 µM·h. The IC50 in data set [4] is 35 nM; in data set [5] it was 118 nM. The Activity in data set [6] is recorded as <30%; in data set [16] it was <70%. The peak level in data set [7] (Cmax) was 56.1 nM. The Stability entry in data set [8] and in data set [15] was “Stable” throughout. Moreover, the “Ratio IC50” value in data set [11] is 3.4.
Take `CCCCc1cc(C(=O)N[C@@H](CCC(=O)O)C(=O)N2CCN(C(=O)OCC)CC2)nc(-c2ccccc2)n1`: the solubility result in [1] and in data set [13] was “soluble” throughout. Besides, the “inhibition (INH)” value in [2], in [9], in data set [10], in data set [12] and in data set [14] was “Not Active” each time. For the same compound, in data set [17], the fraction unbound is 0.007. Half-maximal inhibition in data set [5] (IC50) required 1930 nM. Also, the Activity in data set [6] is on record as >60%; in [18], >30%. Moreover, the Stability entry in data set [8] and in data set [15] was “Stable” in each case. Moreover, in data set [11], the “Ratio IC50” value came out at 20.
In the case of `CCOC(=O)N1CCN(C(=O)[C@H](CCC(=O)O)NC(=O)c2cc(N3CCN(C)CC3)nc(-c3ccccc3)n2)CC1`, the solubility entry in data set [1] and in data set [13] was “soluble” each time. Also, the “inhibition (INH)” value in data set [2], in [9], in [10], in [12] and in data set [14] was “Not Active” throughout. The compound also yielded an AUC in data set [3] of 0.164 µM·h. In addition, the IC50 in data set [4] was found to be 46 nM. The Vd in data set [19] came to 0.8 L/kg. Besides, the Activity is listed as <30% in data set [6] and <70% in data set [16]. In addition, the half-life in [20] was 18 min. Further, the peak concentration (Cmax) in data set [7] came out at 192 nM. The Stability entry in data set [8] and in [15] was “Stable” each time. Besides, the bioavailability in data set [21] amounted to 3%. This compound returned a clearance in data set [22] of 49 mL/min/kg.
As to `CCCCOC(=O)N1CCN(C(=O)[C@H](CCC(=O)O)NC(=O)c2cc(N3CC[C@H](OC)C3)nc(-c3ccccc3)n2)CC1`, the solubility result in data set [1] and in data set [13] was “soluble” throughout. Further, the “inhibition (INH)” value in data set [2], in data set [9], in data set [10], in data set [12] and in data set [14] was “Not Active” throughout. The AUC in data set [3] is 1.17 µM·h. The IC50 in [4] was determined as 3 nM; in [5] it was 21 nM. Also, in [19], the Vd stood at 0.5 L/kg. In data set [20], this compound had a half-life of 72 min. Moreover, the Cmax in [7] amounted to 1690 nM. Moreover, the Stability result in data set [8] and in data set [15] was “Stable” throughout. The compound further registered a bioavailability in data set [21] of 9%. In [11], the “Ratio IC50” value is reported as 7. Also, the clearance in [22] turned out to be 24 mL/min/kg.
Turning to `CCCNc1cc(C(=O)N[C@@H](CCC(=O)O)C(=O)N2CCN(C(=O)OCC)CC2)nc(-c2ccccc2)n1`, the solubility result in data set [1] and in [13] was “soluble” throughout. The “inhibition (INH)” value in data set [2], in data set [9], in [10], in data set [12] and in [14] was “Not Active” in each case. For the same compound, the fraction unbound in [17] was 0.015. The IC50 in [4] was determined as 162 nM; in data set [5] it was 3820 nM. In addition, the Stability entry in [8] and in data set [15] was “Stable” in each case. In addition, in [11], the “Ratio IC50” value is 24.
